From ChEMBL document CHEMBL4673214, “Synthesis and antibacterial bioactivities of cationic deacetyl linezolid amphiphiles” (Eur J Med Chem, 2018)
Activity calls are given as the source filed them. No cut-off for these calls is given here.

Assays:
Escherichia coli [1] = test: Antibiofilm activity against 72 hrs preformed biofilm of Escherichia coli ATCC 25922 assessed as biofilm viability at 2 ug/ml incubated for 24 hrs by […] (reference value: 16.1 log10CFU); format: functional; settings: dose 2 µg/ml
Procedure, shortened: (§1)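 E. coli from mid-log phase was diluted to ~10^5 CFU/mL in M9 medium with 0.02% casamino acids and 0.5% glycerol and formed biofilm without shaking for 72 h. Wells were PBS-washed, then treated with 2-128 µg/mL for 24 h at 37 °C; medium-only wells served as control. Cells were released with trypsin-EDTA and plated as tenfold dilutions. Viability was given as log10 CFU/well.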

Staphylococcus aureus [2] = test: Antibacterial activity against Staphylococcus aureus ATCC 29213 assessed as reduction in bacterial measured after 20 passages by CLSI-based broth microdilution method; format: functional
Procedure, shortened: (§2)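 Serial passaging: after each 24 h MIC assay, cells grown at 1/2 MIC were transferred and the MIC assayed again, for 20 passages. Done with S. aureus, E. coli and MRSA. MIC plotted against days of passage. Experiment repeated twice.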

Staphylococcus aureus [3] = test: Antibiofilm activity against 24 hrs preformed biofilm of Staphylococcus aureus ATCC 29213 assessed as biofilm viability at 32 ug/ml incubated for 24 hrs by crystal violet staining analysis (reference value: 18.9 1og10CFU); format: functional; settings: dose 32 µg/ml
Escherichia coli [4] = test: Bactericidal activity against early exponential phase of Escherichia coli ATCC 25922 at 4X MIC measured after 2 to 6 hrs hrs by time-kill kinetic assay; format: functional, organism-based; settings: time 2-6 hrs
Procedure, shortened: (§3)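 An overnight culture was diluted 1:10,000 in MHB and shaken at 225 rpm and 37 °C for 2 h (early exponential phase), then exposed to compound. Samples taken at intervals were centrifuged, resuspended in PBS, plated as tenfold dilutions on MHA and incubated overnight at 37 °C. CFU/mL were counted. Biological replicates were run.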

[5] = Selectivity index, ratio of HC50 for Sheep erythrocytes to MIC for Escherichia coli ATCC 25922; format: toxicity
Staphylococcus aureus [6] = test: Antibiofilm activity against 24 hrs preformed biofilm of Staphylococcus aureus ATCC 29213 assessed as biofilm viability at 2 ug/ml incubated for 24 hrs by crystal violet staining analysis (reference value: 18.9 1og10CFU); format: functional; settings: dose 2 µg/ml
Staphylococcus aureus [7] = test: Antibiofilm activity against Staphylococcus aureus ATCC 29213 assessed as inhibition of biofilm formation incubated for 24 hrs by crystal violet staining assay; format: functional
Procedure, shortened: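 Twofold serial dilutions in MHB received 1:1000-diluted exponential-phase bacteria and were incubated 24 h at 37 °C. Wells were rinsed, stained with 0.1% crystal violet for 10 min and dissolved in ethanol, and OD540 was read. MBIC80 was the concentration inhibiting 80% of biofilm formation versus untreated wells, taken from dose-response curves.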

Staphylococcus aureus [8] = test: Resistance ratio of compound MIC for methicillin-resistant Staphylococcus aureus after 20 passages to compound MIC for methicillin-resistant Staphylococcus aureus after 16 to 20 hrs by CLSI-based broth microdilution method; format: functional; procedure, shortened: as §2
[9] = Hemolytic activity in sheep RBC incubated for 1 hr; format: ADME, cell-based, Ovis aries, Erythrocyte; settings: sheep red blood cells (erythrocytes)
Procedure, shortened: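 Sheep RBCs were resuspended at 5% in PBS and mixed 3:1 with serial dilutions (2560 to 5 µg/mL, pre-mixing levels), then incubated 1 h at 37 °C. After centrifugation, supernatant A540 was read. Hemolysis % was calculated as (A−A0)/(Atotal−A0)×100, with untreated RBCs as 0% and 0.1% Triton X-100 as total lysis.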

Staphylococcus aureus [10] = test: Bactericidal activity against early exponential phase of Staphylococcus aureus ATCC 29213 at 6X MIC measured after 6 hrs by time-kill kinetic assay; format: functional, organism-based; procedure, shortened: as §3
Staphylococcus aureus [11] = test: Antibiofilm activity against 24 hrs preformed biofilm of Staphylococcus aureus ATCC 29213 assessed as biofilm viability at 64 ug/ml incubated for 24 hrs by crystal violet staining analysis (reference value: 18.9 1og10CFU); format: functional; settings: dose 64 µg/ml
Staphylococcus aureus [12] = test: Antibacterial activity against Staphylococcus aureus ATCC 29213 assessed as reduction in bacterial growth compound preincubated with 50% sheep plasma for 0 hrs followed by incubation for 20 to 24 hrs by agar plate method; format: functional; settings: time 20-24 hrs
Procedure, shortened: (§4)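 Sheep plasma came from centrifuged defibrinated blood. Compound at 512 µg/mL in 50% water/50% plasma was preincubated at 37 °C for 0, 3 or 6 h, then serially diluted (256 to 4 µg/mL). Dilutions were mixed 1:3 with S. aureus suspension (10^5 CFU/mL) and incubated 20-24 h at 37 °C. MBC was taken as no colonies after 20 µL was plated on agar.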

HeLa = test: Cytotoxicity against human HeLa cells assessed as cell morphology at 1 to 4 ug/mL incubated for 24 hrs by optical microscopy; format: cell-based; settings: dose 1-4 µg/ml
Procedure, shortened: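 HeLa cells were kept in DMEM with 10% FBS at 37 °C and 5% CO2. Cells were seeded in 12-well plates, allowed to adhere overnight and exposed to 1, 2 or 4 µg/mL for 24 h. Untreated wells were the negative control and 0.1% Triton X-100 the positive control. After a PBS wash, morphology was imaged by inverted microscopy with a 10× objective. Three repeats.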

[13] = Solubility of the compound in water at room temperature; format: physicochemical; settings: buffer
Escherichia coli [14] = test: Antibiofilm activity against 24 hrs preformed biofilm of Escherichia coli ATCC 25922 assessed as eradication of preformed biofilm incubated for 24 hrs by crystal violet staining assay; format: functional
Staphylococcus aureus [15] = test: Antibacterial activity against methicillin-resistant Staphylococcus aureus assessed as reduction in bacterial growth following incubation in 50% MHB medium and 50% plasma and meaured after incubation with compound for 20 to 24 hrs by agar plate method; format: functional; settings: time 20-24 hrs
Procedure, shortened: (§5)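 Sheep plasma obtained by centrifuging defibrinated blood at 3500 rpm for 10 min; serum isolated in serum tubes. MRSA at 10^5 CFU/mL in 50% MHB plus 50% serum, plasma or blood, or in MHB alone. Compound dilutions (512 to 4 µg/mL, pre-mixing) added 50 µL to 150 µL bacteria, 37 °C for 20-24 h. Then 20 µL plated on MHA, 37 °C 20-24 h; MBC taken as no colonies. Two repeats.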

Staphylococcus aureus [16] = test: Antibacterial activity against methicillin-resistant Staphylococcus aureus assessed as reduction in bacterial growth following incubation in 50% MHB medium and 50% blood and meaured after incubation with compound for 20 to 24 hrs by agar plate method; format: functional; settings: time 20-24 hrs; procedure, shortened: as §5
Staphylococcus aureus [17] = test: Antibacterial activity against methicillin-resistant Staphylococcus aureus assessed as reduction in bacterial growth following incubation in 50% MHB medium and 50% serum and meaured after incubation with compound for 20 to 24 hrs by agar plate method; format: functional; settings: time 20-24 hrs; procedure, shortened: as §5
Staphylococcus aureus [18] = test: Antibacterial activity against Staphylococcus aureus ATCC 29213 assessed as reduction in bacterial growth compound preincubated with 50% sheep plasma for 3 hrs followed by incubation for 20 to 24 hrs by agar plate method; format: functional; settings: time 20-24 hrs; procedure, shortened: as §4
Staphylococcus aureus [19] = test: Antibacterial activity against methicillin-resistant Staphylococcus aureus assessed as reduction in bacterial growth following incubation in MHB medium and meaured after incubation with compound for 20 to 24 hrs by agar plate method; format: functional; settings: time 20-24 hrs; procedure, shortened: as §5
Escherichia coli [20] = test: Antibiofilm activity against 72 hrs preformed biofilm of Escherichia coli ATCC 25922 assessed as biofilm viability at 32 ug/ml incubated for 24 hrs by […] (reference value: 16.1 log10CFU); format: functional; settings: dose 32 µg/ml; procedure, shortened: as §1

CCCCCCCCCCCN(C[C@H]1CN(c2ccc(N3CCOCC3)c(F)c2)C(=O)O1)C(=O)[C@@H](N)CCCCN.Cl.Cl
Activity (Escherichia coli [1]): 10.2 log10CFU
MIC (Staphylococcus aureus [2]): 2 µg/mL
Activity (Staphylococcus aureus [3]): 7.5 log10CFU
Activity (Escherichia coli [4]): Active
selectivity ratio [5]: 12.5
Activity (Staphylococcus aureus [6]): 13.9 log10CFU
MBIC80 (Staphylococcus aureus [7]): 25.9 µg/mL
MBIC90 (Staphylococcus aureus [7]): 34.1 µg/mL
Ratio (Staphylococcus aureus [8]): 2
HC50 at 1 h [9]: 100 µg/mL
Activity (Staphylococcus aureus [10]): Active
Activity (Staphylococcus aureus [11]): 5.9 log10CFU
MBC (Staphylococcus aureus [12]): 64 µg/mL
Activity (HeLa): Non-Toxic
solubility [13]: Soluble
MBEC (Escherichia coli [14]): 128 µg/mL
MBEC80 (Escherichia coli [14]): 112.8 µg/mL
MBEC90 (Escherichia coli [14]): 120.3 µg/mL
MBC (Staphylococcus aureus [15]): 128 µg/mL
MBC (Staphylococcus aureus [16]): > 128 µg/mL
MBC (Staphylococcus aureus [17]): > 128 µg/mL
MBC (Staphylococcus aureus [18]): 64 µg/mL
MBC (Staphylococcus aureus [19]): 128 µg/mL
Activity (Escherichia coli [20]): 6.1 log10CFU
